Measurements from different studies.
Lines come from different studies, so protocols differ. pIC50: −log10 of the molar value.
Read-out: cell growth or viability

SMILES | cell line | technique | time | pIC50
COc1cc(C2Oc3cc([C@H]4Oc5cc(O)cc(O)c5C(=O)[C@@H]4O)ccc3OC2CO)ccc1O (some centres unmarked) | RWPE-1 | CCK-8 | 72 h | < 3.52
CCOc1cc(OCC)cc(C(=O)O[C@@H]2CN3Cc4c(cc5c(c4OC)OCO5)[C@@]24C=C[C@H](OC)C[C@@H]34)c1 | PANC-1 | WST-1 | – | 5.08
Cc1cc(Oc2ccc(NC(=O)c3sc(-c4ccccc4)nc3C)cc2F)n2ncnc2n1 | L02 | MTT | – | < 4.30
COC1=C2C[C@@H](C)C[C@H](OC)[C@H](O)[C@@H](C)/C=C(\C)[C@H](OC(N)=O)[C@@H](OC)/C=C\C=C(/C)C(=O)NC(=CC1=O)C2=O | ARPE-19 | MTT | – | 7.00
Oc1c(I)cc(Cl)c2cccnc12 | L02 | MTT | 48 h | 4.10
Cc1c(OCC(F)(F)F)ccnc1COc1ccc(NC(=O)Nc2cccc(C(F)(F)F)c2)cc1 | L02 | MTT | 72 h | < 4.00
COc1cc2c(Oc3ccc(NC(=O)C4(C(=O)Nc5ccc(F)cc5)CC4)cc3F)ccnc2cc1OCCCN1CCOCC1 | L02 | MTT | – | < 4.30
Cc1c(OCC(F)(F)F)ccnc1COc1ccc(NC(=O)Nc2cc(F)cc(F)c2)cc1 | L02 | MTT | 72 h | < 4.00
CC(=O)c1cccc(N=Nc2c(C(=O)O)cc(O)c(O)c2O)c1 | PANC-1 | MTT | – | 5.04
O=c1[nH]cc(F)c(=O)[nH]1 | human Lymphocyte | – | 72 h | 4.74
COc1ccnc(COc2ccc(NC(=O)Nc3ccc(Cl)c(C(F)(F)F)c3)cc2)c1OC | L02 | MTT | 72 h | < 4.00
Oc1ccc(Nc2nc(-c3ccc(Cl)cc3)cs2)cc1 | WM-115 | MTS | 72 h | 4.93
Cc1ccc(S(=O)(=O)N(C)CC(=O)N(Cc2ccc(C3CCCCC3)cc2)c2ccc(C(=O)O)c(O)c2)cc1 | OCI-AML2 | – | – | 4.44
Clc1ccnc2c1ccc1c(Cl)ccnc12 | L02 | MTT | 48 h | < 4.30
COc1c(C)cnc(COc2ccc(NC(=O)Nc3cc(F)cc(F)c3)cc2)c1C | L02 | MTT | 72 h | < 4.00
Cc1cnc(-c2ccc(-c3ccc(NC(=O)Nc4c(F)cc(F)cc4F)cc3F)c3c2C(=O)NC3)[nH]1 | OCI-AML-3 | – | – | 7.93
COc1c(C)cnc(COc2ccc(NC(=O)Nc3ccc(Cl)c(C(F)(F)F)c3)cc2)c1C | L02 | MTT | 72 h | < 4.00
Cc1ccc2c(Br)cc(Br)c(O)c2n1 | L02 | MTT | 48 h | < 4.00

SMILES | cell line | technique | time | pIC50
Cc1cc(Oc2ccc(NC(=O)c3sc(-c4ccccc4)nc3C)cc2F)c2nncn2n1 | L02 | MTT | – | < 4.30
O=C(N/N=C/c1c(O)ccc2ccccc12)c1cc(-c2ccc3ccccc3c2)n[nH]1 | WM-115 | MTS | 24 h | 5.01
CO[C@H]1/C=C\C=C(/C)C(=O)NC2=C(C)C(=O)C(NCCN(C)C)=C(C[C@@H](C)C[C@H](OC)[C@H](O)[C@@H](C)/C=C(\C)[C@@H]1OC(N)=O)C2=O | ARPE-19 | MTT | – | < 4.70
Nc1ncc(-c2cnn(C3CCNCC3)c2)cc1-c1nnc(CC2CC2)o1 | OCI-AML-3 | trypan blue | 72 h | 6.32
C#Cc1cccc(Nc2ncnc3cc(OCCOC)c(OCCOC)cc23)c1 | PANC-1 | MTT | – | 7.30
CC(C)[C@H](N)C(=O)N1CCC[C@H]1B(O)O | OCI-AML2 | ATP luminescence | 48 h | 7.10
COc1ccnc(COc2ccc(NC(=O)Nc3ccc(Cl)cc3)cc2)c1OC | L02 | MTT | 72 h | < 4.00
Cc1cc(Oc2ccc(NC(=O)c3sc(-c4ccccn4)nc3C)cc2F)c2nncn2n1 | L02 | MTT | – | < 4.30
COc1cc(-c2ncn(/C=C\C(=O)OC(C)C)n2)cc(C(F)(F)F)c1 | OCI-AML2 | – | 72 h | 7.77
CC[C@@H](C)[C@H](N)C(=O)N1Cc2ccccc2C1 | OCI-AML2 | ATP luminescence | 48 h | 5.84
Cc1cc(Oc2ccc(NC(=O)c3sc(-c4ccc(F)cc4)nc3C)cc2)c2nncn2n1 | L02 | MTT | – | < 4.30
CCn1c(=O)c(-c2ccc(-c3cncs3)cc2Cl)cc2cnc(Nc3ccc(N4CCN(C)CC4)cc3)nc21 | PANC-1 | MTT | 24 h | 4.85
C=CCNC1=C2C[C@@H](C)C[C@H](OC)[C@H](O)[C@@H](C)/C=C(\C)[C@H](OC(N)=O)[C@@H](OC)/C=C\C=C(/C)C(=O)NC(=CC1=O)C2=O | ARPE-19 | MTT | – | 6.00
Cc1c(OCC(F)(F)F)ccnc1COc1ccc(NC(=O)Nc2ccc(Cl)cc2)cc1 | L02 | MTT | 72 h | < 4.00
C=C(C)C(=O)Nc1ccc(-c2c(-c3ccc(Oc4nccc(C)n4)c(F)c3)c3c(N)ncnc3n2C)cc1 | Li-7 | ATP luminescence | 96 h | < 5.00
COCCCOc1ccnc(COc2ccc(NC(=O)Nc3cccc(C(F)(F)F)c3)cc2)c1C | L02 | MTT | 72 h | < 4.00
Cc1cc(Oc2ccc(NC(=O)c3cnn(-c4ccc(Cl)cc4)c3C(F)(F)F)cc2F)n2ncnc2n1 | L02 | MTT | – | < 4.30
